# In ChEMBL document CHEMBL1133294, “Potent, selective 3-pyridylethanolamine beta3 adrenergic receptor agonists possessing a thiazole benzenesulfonamide pharmacophore” (Bioorg Med Chem Lett, 2000):
# Experiments:
# [1] = biological target: Beta-2 adrenergic receptor (Homo sapiens, UniProt P07550); assay: Binding affinity against human Beta-2 adrenergic receptor expressed in CHO cells using [125I]iodocyanopindolol; type: cell-based
# [2] = biological target: T1, Beta-3 adrenergic receptor (Homo sapiens, UniProt P13945); assay: Stimulated increase in cAMP in CHO cells expressing human beta-3 receptor; type: functional, cell-based
# Target sequence in this assay (P13945 whole entry): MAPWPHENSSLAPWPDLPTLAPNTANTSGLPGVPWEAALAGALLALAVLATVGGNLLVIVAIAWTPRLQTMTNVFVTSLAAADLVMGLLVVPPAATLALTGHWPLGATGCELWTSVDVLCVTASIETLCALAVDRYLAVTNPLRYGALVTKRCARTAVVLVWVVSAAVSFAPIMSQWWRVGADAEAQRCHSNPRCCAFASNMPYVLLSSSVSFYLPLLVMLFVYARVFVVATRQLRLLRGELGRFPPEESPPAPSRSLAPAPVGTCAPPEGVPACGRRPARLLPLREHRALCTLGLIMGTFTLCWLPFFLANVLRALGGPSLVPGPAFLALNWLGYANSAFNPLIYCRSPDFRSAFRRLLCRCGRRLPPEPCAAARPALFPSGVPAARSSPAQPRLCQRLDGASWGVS
# [3] = biological target: T1, Beta-3 adrenergic receptor; assay: Percent increase in adenylyl cyclase activation in CHO cells expressing human beta-3 adrenergic receptor; type: functional, cell-based
# How it was run: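 Functional adenylyl cyclase stimulation via the β3 receptor. Activation expressed as percent of the maximal stimulation produced by isoproterenol.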
# Target sequence in this assay (P13945 whole entry, looked up): as the sequence (P13945 whole entry) above
# [4] = biological target: Beta-1 adrenergic receptor (Homo sapiens, UniProt P08588); assay: Binding affinity (measured using [125I]iodocyanopindolol) against human Beta-1 adrenergic receptor expressed in CHO cells; type: cell-based
# How it was run: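 Membranes from CHO cells expressing cloned human β1 receptor; competition binding against 125I-iodocyanopindolol.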
# [5] = Bioavailability after peroral administration in dogs; type: ADME, organism-based, Canis lupus familiaris; settings: dog, in vivo, po
# How it was run: (§1)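 Beagle dogs dosed orally at 10 mg/kg (solution in 0.5% methylcellulose/0.02% sodium lauryl sulfate with 2 equiv HCl) and iv at 3 mg/kg (PEG400/ethanol/normal saline 60:20:20 v/v/v). Blood taken predose and at 5 (iv only), 15, 30 min, 1, 2, 6, 8, 24 h. Plasma drug measured by LC/MS/MS.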
# [6] = Oral bioavailability in dog; type: ADME, organism-based, Canis lupus familiaris; settings: in vivo; how it was run: as §1
# [7] = Half life period was determined; type: ADME, organism-based, Canis lupus familiaris; settings: dog, in vivo; how it was run: as §1
# Beta-1 adrenergic receptor, sequence (P08588 whole entry): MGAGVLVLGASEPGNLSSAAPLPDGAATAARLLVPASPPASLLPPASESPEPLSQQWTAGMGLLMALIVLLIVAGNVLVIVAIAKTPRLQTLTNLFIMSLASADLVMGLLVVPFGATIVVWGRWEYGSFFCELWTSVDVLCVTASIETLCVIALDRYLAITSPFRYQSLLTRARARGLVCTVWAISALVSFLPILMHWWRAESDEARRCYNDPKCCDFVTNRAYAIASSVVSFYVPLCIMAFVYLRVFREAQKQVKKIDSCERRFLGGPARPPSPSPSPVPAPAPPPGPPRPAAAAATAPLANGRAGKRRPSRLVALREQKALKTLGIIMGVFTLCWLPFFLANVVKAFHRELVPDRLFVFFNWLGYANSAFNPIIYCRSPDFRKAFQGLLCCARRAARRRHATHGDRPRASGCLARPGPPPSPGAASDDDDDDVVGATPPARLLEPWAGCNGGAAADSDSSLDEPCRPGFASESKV
# Beta-2 adrenergic receptor, sequence (P07550 whole entry): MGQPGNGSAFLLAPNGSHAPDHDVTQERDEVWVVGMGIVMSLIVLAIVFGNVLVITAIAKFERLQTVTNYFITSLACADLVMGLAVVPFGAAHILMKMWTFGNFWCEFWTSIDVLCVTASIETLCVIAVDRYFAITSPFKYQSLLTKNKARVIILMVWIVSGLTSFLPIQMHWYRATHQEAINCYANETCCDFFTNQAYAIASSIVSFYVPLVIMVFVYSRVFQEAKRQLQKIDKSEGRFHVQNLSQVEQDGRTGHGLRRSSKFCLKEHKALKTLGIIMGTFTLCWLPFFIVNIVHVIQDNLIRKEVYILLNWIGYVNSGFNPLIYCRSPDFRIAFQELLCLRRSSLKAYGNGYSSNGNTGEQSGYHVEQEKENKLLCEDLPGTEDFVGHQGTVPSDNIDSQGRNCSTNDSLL
IC50 [1] [nM],EC50 [2] [nM],Max stimulation [3] [%],IC50 [4] [nM],bioavailability [5] [%],bioavailability [6] [%],half-life [7] [h],Structure (SMILES)
8000,2.7,97,6000,–,–,–,O=S(=O)(Nc1ccc(CCNC[C@H](O)c2cccnc2)cc1)c1ccc(-c2nc(-c3ccc4ncccc4c3)cs2)cc1
2100,45,82,960,–,–,–,CC(=O)Nc1ccc(-c2csc(-c3ccc(S(=O)(=O)Nc4ccc(CCNC[C@H](O)c5cccnc5)cc4)cc3)n2)cc1
–,–,92,–,36,–,–,O=S(=O)(Nc1ccc(CCNC[C@H](O)c2cccnc2)cc1)c1ccc(-c2nc(-c3ccc(F)c(F)c3)cs2)cc1
2500,6.2,57,3000,–,–,–,O=S(=O)(Nc1ccc(CCNC[C@H](O)c2cccnc2)cc1)c1ccc(-c2nc(Cc3ccc(F)cc3)cs2)cc1
5700,45,58,1100,–,–,–,O=S(=O)(Nc1ccc(CCNC[C@H](O)c2cccnc2)cc1)c1ccc(-c2nc(-c3ccc(O)cc3)cs2)cc1
–,–,–,–,–,13,–,CCCCCCCCc1csc(N2CCc3cc(S(=O)(=O)Nc4ccc(CCNC[C@H](O)c5cccnc5)cc4)ccc32)n1
3000,40,69,7000,–,–,–,O=S(=O)(Nc1ccc(CCNC[C@H](O)c2cccnc2)cc1)c1ccc(-c2nc(-c3cccnc3)cs2)cc1
1000,9.8,79,850,–,–,–,CCCCCCCCc1csc(Cc2ccc(S(=O)(=O)Nc3ccc(CCNC[C@H](O)c4cccnc4)cc3)cc2)n1
3000,26,95,7000,–,–,–,O=S(=O)(Nc1ccc(CCNC[C@H](O)c2cccnc2)cc1)c1ccc(-c2nc(CCCC3CCCC3)cs2)cc1
3000,10,84,3700,–,–,–,CCCCCCCCc1csc(-c2ccc(S(=O)(=O)Nc3ccc(CCNC[C@H](O)c4cccnc4)cc3)cc2)n1
910,33,70,9000,–,–,–,O=S(=O)(Nc1ccc(CCNC[C@H](O)c2cccnc2)cc1)c1ccc(-c2nc(CCc3ccccc3)cs2)cc1
6300,2,100,13000,–,–,–,O=S(=O)(Nc1ccc(CCNC[C@H](O)c2cccnc2)cc1)c1ccc(-c2nc(-c3ccc4ccccc4c3)cs2)cc1
2000,12,83,2500,–,–,–,O=S(=O)(Nc1ccc(CCNC[C@H](O)c2cccnc2)cc1)c1ccc(Cc2nc(Cc3ccc4ccccc4c3)cs2)cc1
1900,9.5,81,1500,–,–,–,O=S(=O)(Nc1ccc(CCNC[C@H](O)c2cccnc2)cc1)c1ccc(-c2nc(-c3ccc(F)cc3)cs2)cc1
2000,2.4,100,1600,–,–,–,CC(C)(C)c1ccc(-c2csc(-c3ccc(S(=O)(=O)Nc4ccc(CCNC[C@H](O)c5cccnc5)cc4)cc3)n2)cc1
50000,4.9,100,30000,–,–,–,O=S(=O)(Nc1ccc(CCNC[C@H](O)c2cccnc2)cc1)c1ccc(-c2nc(-c3c[nH]c4ccccc34)cs2)cc1
93000,5.8,94,100000,–,–,–,O=S(=O)(Nc1ccc(CCNC[C@H](O)c2cccnc2)cc1)c1ccc(-c2nc(-c3cc4ccccc4s3)cs2)cc1
16000,50,82,50000,–,–,–,CC(=O)NCCCCCc1csc(-c2ccc(S(=O)(=O)Nc3ccc(CCNC[C@H](O)c4cccnc4)cc3)cc2)n1
4000,22,100,6500,–,–,–,O=S(=O)(Nc1ccc(CCNC[C@H](O)c2cccnc2)cc1)c1ccc(-c2nc(-c3ccccn3)cs2)cc1
47000,7.3,79,19000,–,–,–,O=S(=O)(Nc1ccc(CCNC[C@H](O)c2cccnc2)cc1)c1ccc(-c2nc(-c3cnc4ccccc4c3)cs2)cc1
–,–,–,–,–,–,3.6,O=c1n(CCCC2CCCC2)nnn1-c1ccc(S(=O)(=O)Nc2ccc(CCNC[C@H](O)c3cccnc3)cc2)cc1
2300,5,75,3300,–,–,–,O=S(=O)(Nc1ccc(CCNC[C@H](O)c2cccnc2)cc1)c1ccc(-c2nc(Cc3ccc4ccccc4c3)cs2)cc1
49000,9.1,91,90000,–,–,–,O=S(=O)(Nc1ccc(CCNC[C@H](O)c2cccnc2)cc1)c1ccc(-c2nc(-c3cc4ccccc4o3)cs2)cc1
90000,1.2,84,52000,–,–,–,CCCCCCc1ccc(-c2csc(-c3ccc(S(=O)(=O)Nc4ccc(CCNC[C@H](O)c5cccnc5)cc4)cc3)n2)cc1

Structure (SMILES),IC50 [1] [nM],EC50 [2] [nM],Max stimulation [3] [%],IC50 [4] [nM],bioavailability [5] [%],bioavailability [6] [%],half-life [7] [h]
CCCCCCc1csc(-c2ccc(S(=O)(=O)Nc3ccc(CCNC[C@H](O)c4cccnc4)cc3)cc2)n1,620,51,69,40000,–,–,–
